From ChEMBL document CHEMBL5107963, “Design, synthesis and anti-mycobacterial evaluation of imidazo[1,2-a]pyridine analogues” (RSC Med Chem, 2022)
Converted amounts (≈) assume the structure as drawn.

Test system: Mycobacterium tuberculosis
Assay: Anti-mycobacterial activity against Mycobacterium tuberculosis H37Rv incubated for 5 days by alamar blue assay
Assay type: functional
Conditions: 120 h, time 5 day
In short: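 Inoculum from Löwenstein-Jensen culture suspended in Middlebrook 7H9 broth with 0.2% glycerol and 10% OADC, diluted 1:20. Compounds serially diluted in 7H9, final 100 to 0.4 µg/ml. Sealed plates incubated 37°C for 5 days, then Alamar Blue/10% Tween 80 (1:1) added for 24 h. Blue = no growth, pink = growth; MIC is lowest concentration preventing blue-to-pink change.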

Going from `COc1ccc(-c2cn3cc(C4=CCN(C(=O)c5ccc(F)cc5)CC4)ccc3n2)cc1OC` to `COc1ccc(-c2cn3cc(C4=CCN(C(=O)c5cccc(F)c5)CC4)ccc3n2)cc1OC`, the MIC rises from 25 mg/L (≈ 54.6 µM) to 50 mg/L (≈ 109 µM) (2-fold).

Compared with `CC[C@@H](CO)NCCN[C@@H](CC)CO` [ETHAMBUTOL], `CCCS(=O)(=O)N1CC=C(c2ccc3nc(-c4ccc(OC)c(OC)c4)cn3c2)CC1` is 2-fold higher in MIC: 6.25 mg/L (≈ 30.6 µM) for the first, 12.5 mg/L (≈ 28.3 µM) for the second.

`COc1ccc(-c2cn3cc(C4=CCN(C(=O)C5CC5)CC4)ccc3n2)cc1OC` and `COc1ccc(-c2cn3cc(C4=CCN(C(=O)C5CCCCC5)CC4)ccc3n2)cc1OC` are the same in MIC: 50 mg/L (≈ 124 µM) for the first, 50 mg/L (≈ 112 µM) for the second.

First: COc1ccc(-c2cn3cc(C4=CCN(S(=O)(=O)c5ccc(Br)cc5)CC4)ccc3n2)cc1OC
Second: COc1ccc(-c2cn3cc(C4=CCN(S(=O)(=O)c5ccc(C)cc5)CC4)ccc3n2)cc1OC
The MIC of the first is 4-fold lower: 6.25 mg/L (≈ 11.3 µM) for the first, 25 mg/L (≈ 51.1 µM) for the second.

Compared with `COc1ccc(-c2cn3cc(C4=CCN(S(=O)(=O)c5ccc(Br)s5)CC4)ccc3n2)cc1OC`, `COc1ccc(-c2cn3cc(C4=CCN(S(=O)(=O)c5ccc(Cl)s5)CC4)ccc3n2)cc1OC` is 2-fold higher in MIC: 3.12 mg/L (≈ 5.58 µM) for the first, 6.25 mg/L (≈ 12.1 µM) for the second.

Going from `COc1ccc(-c2cn3cc(C4=CCN(C(=O)C(C)(C)C)CC4)ccc3n2)cc1OC` to `COc1ccc(-c2cn3cc(C4=CCN(C(C)=O)CC4)ccc3n2)cc1OC`, the MIC rises from 100 mg/L (≈ 238 µM) to greater than 100 mg/L.

`COc1ccc(-c2cn3cc(C4=CCN(S(=O)(=O)C5CCCC5)CC4)ccc3n2)cc1OC` and `COc1ccc(-c2cn3cc(C4=CCN(S(=O)(=O)C5CCCCC5)CC4)ccc3n2)cc1OC` are the same in MIC: 25 mg/L (≈ 53.5 µM) for the first, 25 mg/L (≈ 51.9 µM) for the second.

`COc1ccc(-c2cn3cc(C4=CCN(S(=O)(=O)c5ccc(F)cc5)CC4)ccc3n2)cc1OC` and `COc1ccc(-c2cn3cc(C4=CCN(S(=O)(=O)c5ccc(Cl)cc5)CC4)ccc3n2)cc1OC` are the same in MIC: 6.25 mg/L (≈ 12.7 µM) for the first, 6.25 mg/L (≈ 12.3 µM) for the second.

Going from `Nc1ccc(C(=O)O)c(O)c1` [AMINOSALICYLIC ACID] to `COc1ccc(-c2cn3cc(C4=CCN(C(=O)c5ccccc5F)CC4)ccc3n2)cc1OC`, the MIC falls from 12.5 mg/L (≈ 81.6 µM) to 6.25 mg/L (≈ 13.7 µM) (2-fold).

Going from `COc1ccc(-c2cn3cc(C4=CCN(C(=O)c5cocn5)CC4)ccc3n2)cc1OC` to `COc1ccc(-c2cn3cc(C4=CCN(C(=O)c5ccccn5)CC4)ccc3n2)cc1OC`, the MIC rises from 50 mg/L (≈ 116 µM) to 100 mg/L (≈ 227 µM) (2-fold).

First: COc1ccc(-c2cn3cc(C4=CCN(C(=O)c5ccco5)CC4)ccc3n2)cc1OC
Second: COc1ccc(-c2cn3cc(C4=CCN(C(=O)c5cccs5)CC4)ccc3n2)cc1OC
The MIC of the first is 2-fold higher: 50 mg/L (≈ 116 µM) for the first, 25 mg/L (≈ 56.1 µM) for the second.

First: COc1ccc(-c2cn3cc(C4=CCN(C(=O)COCc5ccccc5)CC4)ccc3n2)cc1OC
Second: COc1ccc(-c2cn3cc(C4=CCN(S(=O)(=O)c5ccccc5)CC4)ccc3n2)cc1OC
The MIC of the first is 2-fold higher: 50 mg/L (≈ 103 µM) for the first, 25 mg/L (≈ 52.6 µM) for the second.

`COc1ccc(-c2cn3cc(C4=CCN(S(=O)(=O)c5ccc(C(C)=O)cc5)CC4)ccc3n2)cc1OC` and `COc1ccc(-c2cn3cc(C4=CCN(S(=O)(=O)c5ccc([N+](=O)[O-])cc5)CC4)ccc3n2)cc1OC` are the same in MIC: 6.25 mg/L (≈ 12.1 µM) for the first, 6.25 mg/L (≈ 12 µM) for the second.

`COc1ccc(-c2cn3cc(C4=CCN(S(=O)(=O)c5ccc(C(F)(F)F)cc5)CC4)ccc3n2)cc1OC` and `COc1ccc(-c2cn3cc(C4=CCN(S(=O)(=O)c5ccc(C(C)(C)C)cc5)CC4)ccc3n2)cc1OC` are the same in MIC: 6.25 mg/L (≈ 11.5 µM) for the first, 6.25 mg/L (≈ 11.8 µM) for the second.

`COc1ccc(-c2cn3cc(C4=CCN(C(=O)c5cccc(C(F)(F)F)c5)CC4)ccc3n2)cc1OC` and `CCS(=O)(=O)N1CC=C(c2ccc3nc(-c4ccc(OC)c(OC)c4)cn3c2)CC1` are the same in MIC: 12.5 mg/L (≈ 24.6 µM) for the first, 12.5 mg/L (≈ 29.2 µM) for the second.

In the case of `COc1ccc(-c2cn3cc(C4=CCN(S(=O)(=O)C5CC5)CC4)ccc3n2)cc1OC`, the MIC is reported as 12.5 mg/L (≈ 28.4 µM).
